According to ChEMBL document CHEMBL4411275, “Design, synthesis and biological evaluation of quinoline-indole derivatives as anti-tubulin agents targeting the colchicine binding site” (Eur J Med Chem, 2019):
pIC50: −log10 of the molar value.

Key:
K562 [1] = assay: Cell cycle arrest in human K562 cells assessed as accumulation of cells at S phase at 1 nM after 48 hrs by propidium iodide staining-based flow cytometric analysis (reference value: 19.93%); format: functional
KB = assay: Antiproliferative activity against human KB cells after 72 hrs by MTT assay; format: functional, cell-based
Method in brief: (§1)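 Cells preincubated 24 h at 37 °C, 5% CO₂. Compounds added at several concentrations in medium with 0.1% DMSO for 72 h. MTT (5 mg/mL in PBS) then added for 4 h, and optical density read at 490 nm. IC50 taken from dose-response curves; mean ± SD of at least three independent experiments.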

[2] = Drug resistance index, ratio of IC50 for taxol-resistant human A549/TR cells to IC50 for human A549 cells; format: functional
Method in brief: (§2)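 Resistant and parental sensitive lines exposed to a range of compound concentrations in medium with 0.1% DMSO for 72 h at 37 °C, 5% CO2, after 24 h pre-culture. MTT added for 4 h, absorbance read at 490 nm. IC50 from dose-response curves, at least three independent experiments. DRI = IC50 resistant / IC50 parental.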

[3] = Antiproliferative activity against human taxol-resistant HCT8/T cells after 72 hrs by MTT assay; format: functional; settings: HCT-8, 72 h; method in brief: as §1
Bel-7402 = assay: Antiproliferative activity against human Bel7402 cells after 72 hrs by MTT assay; format: functional, cell-based; settings: Bel-7402, 72 h; method in brief: as §1
Tubulin = Tubulin (Sus scrofa, UniProt P02554+P02550); assay: Inhibition of porcine brain tubulin polymerization preincubated for 30 mins and measured every 2 mins for 60 mins by spectrophotometric analysis
K562 [4] = assay: Cell cycle arrest in human K562 cells assessed as accumulation of cells at G1 phase at 4 nM after 48 hrs by propidium iodide staining-based flow cytometric analysis (reference value: 69.57%); format: functional
A549 = assay: Antiproliferative activity against human A549 cells after 72 hrs by MTT assay; format: functional, cell-based; settings: A549, 72 h; method in brief: as §1
Tubulin (Sus scrofa) [5] = target: T1, Tubulin (Sus scrofa) (UniProt P02554+P02550); assay: Inhibition of [3H]-colchicine binding to biotinylated porcine tubulin at 5 uM after 2 hrs by SPA relative to control; format: protein assay
T1 sequence (P02550 whole entry, looked up): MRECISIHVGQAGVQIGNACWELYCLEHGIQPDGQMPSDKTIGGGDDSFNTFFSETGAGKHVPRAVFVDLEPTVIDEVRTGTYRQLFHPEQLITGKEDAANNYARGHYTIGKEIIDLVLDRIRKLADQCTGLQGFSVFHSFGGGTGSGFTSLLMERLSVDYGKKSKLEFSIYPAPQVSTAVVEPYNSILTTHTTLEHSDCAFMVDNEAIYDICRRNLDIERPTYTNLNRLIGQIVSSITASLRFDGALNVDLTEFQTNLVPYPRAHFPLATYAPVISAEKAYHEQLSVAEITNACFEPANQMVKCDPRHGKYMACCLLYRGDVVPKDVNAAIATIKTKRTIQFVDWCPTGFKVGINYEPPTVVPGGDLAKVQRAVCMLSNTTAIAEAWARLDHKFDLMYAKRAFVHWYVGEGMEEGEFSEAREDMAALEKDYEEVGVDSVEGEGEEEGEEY
T1 sequence (P02554 whole entry, looked up): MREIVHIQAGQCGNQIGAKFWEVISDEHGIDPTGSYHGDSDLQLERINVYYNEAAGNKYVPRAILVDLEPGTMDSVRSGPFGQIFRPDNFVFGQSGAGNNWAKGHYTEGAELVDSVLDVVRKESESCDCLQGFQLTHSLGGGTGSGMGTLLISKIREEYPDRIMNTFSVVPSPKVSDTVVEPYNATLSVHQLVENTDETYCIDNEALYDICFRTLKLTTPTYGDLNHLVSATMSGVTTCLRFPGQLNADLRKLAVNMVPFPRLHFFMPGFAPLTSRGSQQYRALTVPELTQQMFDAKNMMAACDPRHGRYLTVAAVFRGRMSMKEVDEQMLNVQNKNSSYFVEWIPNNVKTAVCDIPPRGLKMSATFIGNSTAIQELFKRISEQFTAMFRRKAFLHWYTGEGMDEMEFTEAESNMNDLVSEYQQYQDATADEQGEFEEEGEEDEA
Method in brief: (§3)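 Scintillation proximity assay: 0.08 μM [3H]colchicine incubated with biotinylated porcine tubulin (0.5 μg) and test compound for 2 h at 37 °C in 80 mM PIPES pH 6.8, 1 mM EGTA, 10% glycerol, 1 mM MgCl2, 1 mM GTP. Streptavidin SPA beads then added, and bound radioactivity counted by scintillation counter.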

H22 (Mus musculus) [6] = assay: Antitumor activity against mouse H22 cells xenografted in ICR mouse assessed as reduction in tumor weight at 20 mg/kg/day, iv for 21 days relative to control; set-up: scale not given: the % may be the effect or the level left
HUVEC [7] = assay: Anti-vascular activity in HUVEC assessed as inhibition of tube formation after 6 hrs by inverted microscopic analysis; format: functional, cell-based; settings: Homo sapiens
Method in brief: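 Matrigel thawed overnight at 4 °C and polymerised at 37 °C for 30 min. HUVECs in DMEM seeded at 50,000 cells/well, then exposed to 1, 2 or 4 nM compound or vehicle for 6 h at 37 °C. Capillary-like tubes photographed under an inverted microscope.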

[8] = Drug resistance index, ratio of IC50 for VCR-resistant human K562/VCR cells to IC50 for human K562 cells; format: functional
HCT-8 = assay: Antiproliferative activity against human HCT8 cells after 72 hrs by MTT assay; format: functional, cell-based; settings: HCT-8, 72 h; method in brief: as §1
K562 [9] = assay: Cell cycle arrest in human K562 cells assessed as accumulation of cells at S phase at 4 nM after 48 hrs by propidium iodide staining-based flow cytometric analysis (reference value: 19.93%); format: functional
HUVEC [10] = assay: Anti-migratory activity in HUVEC after 24 hrs by inverted microscopic analysis; format: functional, cell-based; settings: Homo sapiens
Method in brief: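 Scratch wound made in monolayers with a 200 μL pipette tip, then washed twice with PBS. Medium with 1, 2 or 4 nM compound added. Phase-contrast images taken at 0 h and 24 h, and the migration distance into the wound measured manually.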

[11] = Drug resistance index, ratio of IC50 for taxol-resistant human HCT8/T cells to IC50 for human HCT8 cells; format: functional; method in brief: as §2
Tubulin (Homo sapiens) = Tubulin (Homo sapiens) (UniProt P68371+Q9H4B7+P0DPH7+P68366+Q13509+Q71U36+P04350+Q3ZCM7+P07437+P68363+Q9BQE3+Q6PEY2+Q13885+Q9BVA1+Q9BUF5); assay: Induction of microtubule disruption in human K562 cells after 24 hrs by DAPI staining-based fluorescence assay; format: cell-based
Method in brief: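 K562 cells exposed 24 h to 1, 2 or 4 nM compound or 0.1% DMSO. Fixed in 4% paraformaldehyde and blocked 20 min with goat serum at room temperature. Incubated with anti-α-tubulin monoclonal antibody for 2 h at 37 °C, then fluorescent antibody, with DAPI nuclear counterstain. Imaged by confocal microscopy.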

K562 [12] = assay: Induction of apoptosis in human K562 cells at 2 nM after 48 hrs by Annexin-V/propidium iodide staining-based flow cytometric analysis (reference value: 5.96%)
K562 [13] = assay: Induction of mitochondrial membrane potential loss in human K562 cells assessed as intact mitochondrial membrane at 1 nM after 48 hrs by JC-1 dye-based flow cytometric analysis (RVB = 93.17%)
K562 [14] = assay: Cell cycle arrest in human K562 cells assessed as accumulation of cells at G2 phase at 4 nM after 48 hrs by propidium iodide staining-based flow cytometric analysis (reference value: 10.51%); format: functional
Tubulin (Sus scrofa) [15] = target: T1, Tubulin (Sus scrofa); assay: Inhibition of [3H]-colchicine binding to biotinylated porcine tubulin at 1 uM after 2 hrs by SPA relative to control; format: protein assay; method in brief: as §3
K562 [16] = assay: Cell cycle arrest in human K562 cells assessed as accumulation of cells at G2 phase at 1 nM after 48 hrs by propidium iodide staining-based flow cytometric analysis (reference value: 10.51%); format: functional
[17] = Drug resistance index, ratio of IC50 for ADR-resistant human Bel7402/ADR cells to IC50 for human Bel7402 cells; format: functional; method in brief: as §2
K562 [18] = assay: Induction of mitochondrial membrane potential loss in human K562 cells assessed as intact mitochondrial membrane at 4 nM after 48 hrs by JC-1 dye-based flow cytometric analysis (RVB = 93.17%)
H22 (Mus musculus) [19] = assay: Antitumor activity against mouse H22 cells xenografted in ICR mouse assessed as reduction in tumor weight at 10 mg/kg/day, iv for 21 days relative to control; set-up: scale not given: the % may be the effect or the level left
K562 [20] = assay: Induction of mitochondrial membrane potential loss in human K562 cells assessed as intact mitochondrial membrane at 2 nM after 48 hrs by JC-1 dye-based flow cytometric analysis (RVB = 93.17%)
K562 [21] = assay: Cell cycle arrest in human K562 cells assessed as accumulation of cells at S phase at 2 nM after 48 hrs by propidium iodide staining-based flow cytometric analysis (reference value: 19.93%); format: functional

With `C=C(c1ccc2c(ccn2CO)c1)c1cc(C)nc2ccccc12` the Activity (K562 [1]) was 27.38%, the pIC50 (KB) was 8.30 and the “Ratio IC50” value [2] was 13.2. For the same compound, the pIC50 [3] was 7.06, the pIC50 (Bel-7402) was 8.00 and the IC50 (Tubulin) was 2090 nM. The Activity (K562 [4]) was 45.79%, the pIC50 (A549) was 8.05 and the inhibition (Tubulin (Sus scrofa) [5]) was 90.5%. The Activity (H22 (Mus musculus) [6]) was 57.3%, the Activity (HUVEC [7]) was “Dose-dependent effect” and the “Ratio IC50” value [8] was 15.5. The pIC50 (HCT-8) was 8.15, the Activity (K562 [9]) was 31% and the Activity (HUVEC [10]) was “Dose-dependent effect”. The “Ratio IC50” value [11] was 12.6, the Activity (Tubulin (Homo sapiens)) was “Dose-dependent effect” and the Activity (K562 [12]) was 54.9%. It also gave an Activity (K562 [13]) of 70.66%, an Activity (K562 [14]) of 23.21% and an inhibition (Tubulin (Sus scrofa) [15]) of 79.4%. For the same compound, the Activity (K562 [16]) was 12.44%, the “Ratio IC50” value [17] was 6.1 and the Activity (K562 [18]) was 26.27%. For the same compound, the Activity (H22 (Mus musculus) [19]) was 48.8%, the Activity (K562 [20]) was 45.4% and the Activity (K562 [21]) was 33.21%.
